Active and inactive are the calls of the source.
Tests used:
Type in all cases: functional, organism-based
Details in all cases: time 40.0 day
Mus musculus [1] = test: Upregulation of Gss mRNA expression in tumor of BALB/C nu/nu mouse xenografted with human SK-OV-3 cells at 25 mg/kg, ip administered every 2 days for 40 days by qPCR analysis
Outline: (§1)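 Female BALB/c nu/nu mice, 10 weeks old, 4 per group. Inoculated s.c. with 1 × 10^8 cells/mL of log-phase U-87 MG or SKOV-3 cells. Dosed i.p. with 100 μL at 25 mg/kg every 2 days; controls got 100 μL saline. Tumors harvested on day 40. RNA extracted from about 20 mg of tissue. qPCR panel of 69 genes, 40 cycles (94 °C 20 s, 60 °C 34 s). Analysed by 2–ΔΔCt; fold ≥1.5 taken as increased.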

Mus musculus [2] = test: Upregulation of TFRC mRNA expression in tumor of BALB/C nu/nu mouse xenografted with human U-87 MG cells at 25 mg/kg, ip administered every 2 days for 40 days by qPCR analysis; outline: as §1
Mus musculus [3] = test: Upregulation of FTH1 mRNA expression in tumor of BALB/C nu/nu mouse xenografted with human SK-OV-3 cells at 25 mg/kg, ip administered every 2 days for 40 days by qPCR analysis
Outline: (§2)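 Female BALB/c nu/nu mice bearing sc U-87 MG or SKOV-3 xenografts were dosed ip at 25 mg/kg (100 μL) every 2 days, or given saline, and tumors were taken at day 40. RNA was extracted from about 20 mg of tissue. qPCR ran 40 cycles (95 °C 15 min; 94 °C 20 s; 60 °C 34 s) on a 69-gene panel. Fold change was by 2^–ΔΔCt, with ≥1.5 counted as increased.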

U-87MG ATCC [4] = test: Induction of ferroptosis-mediated antitumor activity against human U-87 MG cells xenografted in BALB/C nu/nu mouse assessed as increase in lactic acid level in tumor at 25 mg/kg, ip administered every 2 days for 40 days by biochemical analysis
Outline: (§3)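 U-87 MG or SKOV-3 sc xenografts (1 × 10^8 cells/mL) in female BALB/c nu/nu mice, 4 per group. Given 25 mg/kg ip in 100 μL every 2 days, or saline. Tumors harvested on day 40 and assayed for LPO, MDA, lactic acid, total glutathione (GSH + GSSG), ATP and Fe2+.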

Mus musculus [5] = test: Upregulation of ALOX5 mRNA expression in tumor of BALB/C nu/nu mouse xenografted with human SK-OV-3 cells at 25 mg/kg, ip administered every 2 days for 40 days by qPCR analysis; outline: as §2
SK-OV-3 [6] = test: Antitumor activity against human SK-OV-3 cells xenografted in BALB/C nu/nu mouse assessed as reduction in Ki67 expression in tumor at 25 mg/kg, ip administered every 2 days for 40 days by immunofluoresence staining based assay
Outline: (§4)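 Female BALB/c nu/nu mice, 10 weeks old, 4 per group. Received subcutaneous U-87 MG or SKOV-3 cells (1 × 10^8 cells/mL, harvested in log phase). Dosed ip with 100 μL at 25 mg/kg every 2 days; controls got 100 μL saline on the same schedule. Sacrificed at 40 days; tumors weighed, volume = ab²/2. Tumor sections (6 μm, paraffin) stained by immunofluorescence for Ki67 or CD31 with Alexa Fluor 488 secondary.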

Mus musculus [7] = test: Upregulation of Dpp4 mRNA expression in tumor of BALB/C nu/nu mouse xenografted with human SK-OV-3 cells at 25 mg/kg, ip administered every 2 days for 40 days by qPCR analysis; outline: as §2
Mus musculus [8] = test: Upregulation of Acsl4 mRNA expression in tumor of BALB/C nu/nu mouse xenografted with human U-87 MG cells at 25 mg/kg, ip administered every 2 days for 40 days by qPCR analysis; outline: as §2
Mus musculus [9] = test: Upregulation of Cars mRNA expression in tumor of BALB/C nu/nu mouse xenografted with human U-87 MG cells at 25 mg/kg, ip administered every 2 days for 40 days by qPCR analysis; outline: as §2
SK-OV-3 [10] = test: Induction of ferroptosis-mediated antitumor activity against human SK-OV-3 cells xenografted in BALB/C nu/nu mouse assessed as increase in malondialdehyde level in tumor at 25 mg/kg, ip administered every 2 days for 40 days by biochemical analysis; outline: as §3
Mus musculus [11] = test: Upregulation of Gclc mRNA expression in tumor of BALB/C nu/nu mouse xenografted with human U-87 MG cells at 25 mg/kg, ip administered every 2 days for 40 days by qPCR analysis; outline: as §2
Mus musculus [12] = test: Upregulation of Akr1c1 mRNA expression in tumor of BALB/C nu/nu mouse xenografted with human U-87 MG cells at 25 mg/kg, ip administered every 2 days for 40 days by qPCR analysis; outline: as §2
Mus musculus [13] = test: Upregulation of PPIF mRNA expression in tumor of BALB/C nu/nu mouse xenografted with human U-87 MG cells at 25 mg/kg, ip administered every 2 days for 40 days by qPCR analysis; outline: as §1
Mus musculus [14] = test: Upregulation of Ptgs2 mRNA expression in tumor of BALB/C nu/nu mouse xenografted with human SK-OV-3 cells at 25 mg/kg, ip administered every 2 days for 40 days by qPCR analysis; outline: as §1
SK-OV-3 [15] = test: Antitumor activity against human SK-OV-3 cells xenografted in BALB/C nu/nu mouse assessed as reduction in CD31 expression in tumor at 25 mg/kg, ip administered every 2 days for 40 days by immunofluoresence staining based assay; outline: as §4
Mus musculus [16] = test: Upregulation of Hspb1 mRNA expression in tumor of BALB/C nu/nu mouse xenografted with human SK-OV-3 cells at 25 mg/kg, ip administered every 2 days for 40 days by qPCR analysis; outline: as §1
U-87MG ATCC [17] = test: Induction of ferroptosis-mediated antitumor activity against human U-87 MG cells xenografted in BALB/C nu/nu mouse assessed as reduction in total glutathione level in tumor at 25 mg/kg, ip administered every 2 days for 40 days by biochemical analysis; outline: as §3
Mus musculus [18] = test: Upregulation of Htra2 mRNA expression in tumor of BALB/C nu/nu mouse xenografted with human U-87 MG cells at 25 mg/kg, ip administered every 2 days for 40 days by qPCR analysis; outline: as §1

Measured: Activity

COc1cc(C(=O)c2cn(-c3ncccn3)cc2-c2ccco2)cc(OC)c1OC
active: all assays above

Reference: ChEMBL document CHEMBL5236592, “Induction of Ferroptosis in Glioblastoma and Ovarian Cancers by a New Pyrrole Tubulin Assembly Inhibitor” (J Med Chem, 2022)
